Results of several laboratories.
Lines come from different studies, so protocols differ.
Target: Cyclin-G-associated kinase (GAK, Homo sapiens, UniProt O14976)
Residues used in one study (O14976 1-1311): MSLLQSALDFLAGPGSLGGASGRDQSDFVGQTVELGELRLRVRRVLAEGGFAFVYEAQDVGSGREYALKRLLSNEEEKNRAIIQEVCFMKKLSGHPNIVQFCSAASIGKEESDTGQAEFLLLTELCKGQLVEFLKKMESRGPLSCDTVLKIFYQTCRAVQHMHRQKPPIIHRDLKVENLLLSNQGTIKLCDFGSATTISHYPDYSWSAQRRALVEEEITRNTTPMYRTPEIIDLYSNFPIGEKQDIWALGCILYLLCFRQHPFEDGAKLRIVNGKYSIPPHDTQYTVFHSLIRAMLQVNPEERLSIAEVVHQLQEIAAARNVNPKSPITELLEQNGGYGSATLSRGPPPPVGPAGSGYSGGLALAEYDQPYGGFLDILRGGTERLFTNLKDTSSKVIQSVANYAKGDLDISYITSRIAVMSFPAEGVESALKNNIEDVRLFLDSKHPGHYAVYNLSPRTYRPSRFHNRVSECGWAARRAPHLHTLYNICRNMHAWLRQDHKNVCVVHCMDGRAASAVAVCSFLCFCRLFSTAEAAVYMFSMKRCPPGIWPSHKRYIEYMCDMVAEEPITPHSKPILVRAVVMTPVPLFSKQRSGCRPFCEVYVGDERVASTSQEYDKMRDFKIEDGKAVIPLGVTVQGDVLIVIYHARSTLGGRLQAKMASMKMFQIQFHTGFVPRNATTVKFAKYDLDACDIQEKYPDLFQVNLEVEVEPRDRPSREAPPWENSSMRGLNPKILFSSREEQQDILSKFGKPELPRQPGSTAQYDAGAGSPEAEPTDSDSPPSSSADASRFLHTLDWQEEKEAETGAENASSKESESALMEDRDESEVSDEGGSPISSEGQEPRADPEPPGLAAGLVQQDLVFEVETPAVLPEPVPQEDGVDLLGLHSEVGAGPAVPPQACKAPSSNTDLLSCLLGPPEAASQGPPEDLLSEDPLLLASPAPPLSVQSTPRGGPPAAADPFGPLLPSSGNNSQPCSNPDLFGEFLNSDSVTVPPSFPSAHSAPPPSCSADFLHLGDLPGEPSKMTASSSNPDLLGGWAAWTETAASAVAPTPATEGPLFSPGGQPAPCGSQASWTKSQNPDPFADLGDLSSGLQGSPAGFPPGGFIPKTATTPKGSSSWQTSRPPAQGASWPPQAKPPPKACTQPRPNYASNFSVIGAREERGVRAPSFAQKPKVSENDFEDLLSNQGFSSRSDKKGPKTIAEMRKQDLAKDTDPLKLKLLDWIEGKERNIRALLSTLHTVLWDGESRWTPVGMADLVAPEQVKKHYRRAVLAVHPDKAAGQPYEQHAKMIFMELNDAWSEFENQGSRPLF

N#CC1(c2ccccn2)CCN(Cc2cc(C(=O)N3CCCC3)c(=O)n3ccccc23)CC1  remaining binding (cell-free assay, competition with immobilised ligand; 1 µM): 100%
O=C(NCCCN1CCOCC1)c1ccc(Nc2nccc(-c3cc4ccccc4s3)n2)cc1  remaining binding (binding, competition with immobilised ligand; 1 µM): 21%
CC1CCCN1c1nccc(-c2cnn3ncccc23)n1 (stereo not shown)  remaining binding (binding; 1 µM): 94%
CCS(=O)(=O)c1cc2cc(C[C@](O)(CC(C)(C)c3ccc(F)cc3C(N)=O)C(F)(F)F)[nH]c2cn1  remaining binding (cell-free assay, competition with immobilised ligand; 1 µM): 100%
CCN1CCN(Cc2ccc(C(=O)Nc3ccc(C)c(Oc4ccc5c(c4)CC(=O)N5)c3)cc2C(F)(F)F)CC1  remaining binding (binding, competition with immobilised ligand; 1 µM): 100%
CN1CCN(c2cnc3c(C4CCN(C(=O)c5ccc(OC(F)(F)F)cc5N)CC4)ncnc3c2)CC1  remaining binding (cell-free assay, competition with immobilised ligand; 1 µM): 100%
C[C@@H](c1ccc(-n2cnc3c(N)ncnc32)cc1)N1CCc2nn(C)c(Cc3ccccc3)c2C1=O  remaining binding (binding, competition with immobilised ligand; 0.1 µM): 99%
C[C@H]1CCN(c2nccc(-c3cnn4ncccc34)n2)C1  remaining binding (binding; 1 µM): 28%
CC(=O)N1CCC(c2ccc(C(=O)NC3=NCCN3)cc2C(F)(F)F)CC1  remaining binding (cell-free assay, competition with immobilised ligand; 1 µM): 97%
CN(C)c1nccc(-c2cnc3ncccn23)n1  remaining binding (binding; 1 µM): 72%
O=C(NCCCN1CCOCC1)c1ccc(Nc2ncc(Cl)c(-c3ccc(Cl)s3)n2)cc1  remaining binding (binding, competition with immobilised ligand; 1 µM): 15%
FC(F)(F)Oc1cccc(-c2cnc3ccc(-c4ccncc4)nn23)c1  remaining binding (cell-free assay, competition with immobilised ligand; 5 µM): 9.7%
C[C@@H](c1cccc(C#N)c1)n1cc(Cl)cc(C(N)=O)c1=N  remaining binding (cell-free assay, competition with immobilised ligand; 1 µM): 100%
N[C@H]1CCN(c2nccc(-c3cnn4ncccc34)n2)C1  remaining binding (binding; 1 µM): 80%
COc1cnc(Nc2cccc(S(N)(=O)=O)c2)nc1N1CCN(c2ccccc2)CC1  remaining binding (binding, competition with immobilised ligand; 1 µM): 85%
C=CC(=O)N1CCC(C(=O)NCC(=O)N2CCN(c3nc(-c4cnc(N)nc4C(F)F)nc(N4CCOCC4)n3)CC2)CC1  remaining binding (binding, competition with immobilised ligand; 1 µM): 100%
Cc1cnc(Nc2ccc(C(=O)N3CCC(N4CCCC4)CC3)cc2)nc1-c1cc2ccccc2s1  remaining binding (binding, competition with immobilised ligand; 1 µM): 8.2%
O=C(Nc1c[nH]nc1C(=O)NC1CCNCC1)c1cc(F)cc(F)c1  remaining binding (binding, competition with immobilised ligand; 1 µM): 90%
CN(C)c1nccc(-c2cnn3ncccc23)n1  remaining binding (binding; 1 µM): 82%
C[C@H](c1ccc(F)cc1)N(Cc1cccc(C(=O)O)c1)C(=O)c1cnc2ccccc2c1  remaining binding (cell-free assay, competition with immobilised ligand; 1 µM): 98%
CN(c1nccc(-c2cnn3ncccc23)n1)C1CC1  remaining binding (binding; 1 µM): 100%
c1cncc(-c2cccc(Nc3nccc(NC4CCCCC4)n3)c2)c1  remaining binding (binding, competition with immobilised ligand; 10 µM): 42%
